Test results: ChEMBL document CHEMBL2046311, “Design, synthesis, and molecular hybrids of caudatin and cinnamic acids as novel anti-hepatitis B virus agents” (Eur J Med Chem, 2012)

Tests used:
Mus musculus [1] = assay: Acute toxicity in Kunming mouse assessed as change in body weight at 1250 mg/kg, po administered as single dose measured on day 7 (Rvb =26.3 g); format: organism-based; parameters: dose 1250 mg/kg, route oral; conditions: in vivo
[2] = Selectivity index, ratio of CC50 for human HepG2(2.2.15) cells to IC50 for Hepatitis B virus infected in human HepG2(2.2.15) cells assessed as inhibition of viral e antigen secretion; format: functional
Method in brief: (§1)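 SI calculated as CC50 (MTT, HepG 2.2.15) divided by IC50 for the named read-out (HBV DNA by real-time PCR, or HBeAg or HBsAg secretion by ELISA), in the same cell line.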

[3] = Cytotoxicity against human HepG2(2.2.15) cells by modified-MTT assay; format: cell-based
Method in brief: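 HepG 2.2.15 cells in RPMI-1640 with 10% fetal calf serum at 37 °C, 5% CO2. Compounds in DMSO, final DMSO below 2.5 μL/mL. Viability read by modified MTT method. CC50 is the mean of at least two experiments.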

Hepatitis B virus [4] = assay: Antiviral activity against Hepatitis B virus infected in human HepG2(2.2.15) cells assessed as inhibition of viral e antigen secretion by ELISA; format: functional, organism-based
Method in brief: (§2)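 HepG 2.2.15 cells in RPMI-1640 with 10% fetal calf serum at 37 °C, 5% CO2. Compounds dissolved in DMSO, culture DMSO below 2.5 μL/mL. Secreted HBeAg and HBsAg measured by ELISA. IC50 values are means of at least two experiments.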

Nucleic Acid [5] = assay: Increase of enhancer 1 transcriptional activity in HBV infected in human HepG2(2.2.15) cells transfected with pGL3 at 10 uM after 3 days by luciferase reporter gene assay relative to mock-treated control; format: cell-based; conditions: Hepatitis B virus
Method in brief: (§3)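 HepG 2 cells transiently transfected by Lipofectamine 2000 with HBV promoter/enhancer firefly luciferase reporters in pGL3, with phRL-CMV Renilla luciferase as internal control. Cells split 24 h after transfection and cultured 3 days, then treated at 10 μM for 3 days. Dual-luciferase read-out in triplicate. Fold activity = treated/mock-treated activity.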

Hepatitis B virus [6] = assay: Antiviral activity against Hepatitis B virus infected in human HepG2(2.2.15) cells assessed as inhibition of viral surface antigen secretion by ELISA; format: functional, organism-based; method in brief: as §2
Mus musculus [7] = assay: Acute toxicity in po dosed Kunming mouse; format: organism-based; conditions: in vivo
[8] = Cytotoxicity against human HepG2(2.2.15) cells assessed as cell viability at 10 uM after 48 hrs by MTT assay; format: cell-based; conditions: hepg2 2.2.15, 48 h
Method in brief: (§4)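 Cell viability measured by MTT under the 10 μM luciferase reporter treatment conditions, at 48 h and 72 h.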

Hepatitis B virus [9] = assay: Antiviral activity against Hepatitis B virus infected in human HepG2(2.2.15) cells assessed as inhibition of viral DNA replication by PCR analysis; format: functional, organism-based
Method in brief: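 HepG 2.2.15 cells grown in RPMI-1640 with 10% fetal calf serum, […] and penicillin/streptomycin at 37 °C, 5% CO2. Compounds added in DMSO, kept below 2.5 μL/mL. HBV DNA quantified by SYBR Green real-time PCR with HBV-specific primers spanning 541–591 bp. IC50 values are means of at least two experiments.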

Mus musculus [10] = assay: Acute toxicity in Kunming mouse assessed as change in body weight at 250 mg/kg, po administered as single dose measured on day 7 (Rvb =26.3 g); format: organism-based; parameters: dose 250 mg/kg, route oral; conditions: in vivo
Mus musculus [11] = assay: Acute toxicity in Kunming mouse assessed as change in body weight at 50 mg/kg, po administered as single dose measured on day 7 (Rvb =26.3 g); format: organism-based; parameters: dose 50 mg/kg, route oral; conditions: in vivo
Mus musculus [12] = assay: Acute toxicity in Kunming mouse assessed as mortality at 250 mg/kg, po administered as single dose measured up to 14 days; format: organism-based; parameters: dose 250 mg/kg, route oral; conditions: in vivo, 336 h
[13] = Cytotoxicity against human HepG2(2.2.15) cells assessed as cell viability at 10 uM after 72 hrs by MTT assay; format: cell-based; conditions: hepg2 2.2.15, 72 h; method in brief: as §4
[14] = Selectivity index, ratio of CC50 for human HepG2(2.2.15) cells to IC50 for Hepatitis B virus infected in human HepG2(2.2.15) cells assessed as inhibition of viral surface antigen secretion; format: functional; method in brief: as §1
Mus musculus [15] = assay: Acute toxicity in Kunming mouse assessed as change in body weight at 250 mg/kg, po administered as single dose measured on day 14 (Rvb =28.5 g); format: organism-based; parameters: dose 250 mg/kg, route oral; conditions: in vivo
Mus musculus [16] = assay: Acute toxicity in Kunming mouse assessed as abnormality at 50 to 1250 mg/kg, po administered as single dose measured up to 14 days; format: organism-based; parameters: dose 50-1250 mg/kg, route oral; conditions: in vivo, 336 h
[17] = Selectivity index, ratio of CC50 for human HepG2(2.2.15) cells to IC50 for Hepatitis B virus infected in human HepG2(2.2.15) cells assessed as inhibition of viral DNA replication; format: functional; method in brief: as §1
Mus musculus [18] = assay: Acute toxicity in Kunming mouse assessed as mortality at 50 mg/kg, po administered as single dose measured up to 14 days; format: organism-based; parameters: dose 50 mg/kg, route oral; conditions: in vivo, 336 h
Mus musculus [19] = assay: Acute toxicity in Kunming mouse assessed as mortality at 1250 mg/kg, po administered as single dose measured up to 14 days; format: organism-based; parameters: dose 1250 mg/kg, route oral; conditions: in vivo, 336 h
Mus musculus [20] = assay: Acute toxicity in Kunming mouse assessed as change in body weight at 50 mg/kg, po administered as single dose measured on day 14 (Rvb =28.5 g); format: organism-based; parameters: dose 50 mg/kg, route oral; conditions: in vivo
Nucleic Acid [21] = assay: Inhibition of X promoter transcriptional activity in HBV infected in human HepG2(2.2.15) cells transfected with pGL3 at 10 uM after 3 days by luciferase reporter gene assay relative to mock-treated control; format: cell-based; conditions: Hepatitis B virus; method in brief: as §3
Mus musculus [22] = assay: Acute toxicity in Kunming mouse assessed as change in body weight at 1250 mg/kg, po administered as single dose measured on day 14 (Rvb =28.5 g); format: organism-based; parameters: dose 1250 mg/kg, route oral; conditions: in vivo

In the case of COc1cc(/C=C/C(=O)O[C@H]2CC[C@@]3(C)C(=CC[C@]4(O)[C@@H]3C[C@@H](OC(=O)/C=C(\C)C(C)C)[C@@]3(C)[C@]4(O)CC[C@@]3(O)C(C)=O)C2)cc(OC)c1OC, the Activity (Mus musculus [1]) is reported as 26.5%, the “Ratio CC50/IC50” value [2] is reported as over 330 and the CC50 [3] is reported as over 1820 µM. It also gave an IC50 (Hepatitis B virus [4]) of 5.52 µM, a fold change (FC) (Nucleic Acid [5]) of 9.4 and an IC50 (Hepatitis B virus [6]) of 5.52 µM. The LD50 (Mus musculus [7]) was 1250 mg/kg, the Activity [8] was 97.4% and the IC50 (Hepatitis B virus [9]) was 2.44 µM. The Activity (Mus musculus [10]) was 27.3%, the Activity (Mus musculus [11]) was 26.7% and the Activity (Mus musculus [12]) was “Non-toxic”. The Activity [13] was 85.6%, the “Ratio CC50/IC50” value [14] was over 330 and the Activity (Mus musculus [15]) was 29.8%. For the same molecule, the Activity (Mus musculus [16]) was “Non-toxic”, the “Ratio CC50/IC50” value [17] was over 746.6 and the Activity (Mus musculus [18]) was “Non-toxic”. The Activity (Mus musculus [19]) was “Non-toxic”, the Activity (Mus musculus [20]) was 28.9% and the fold change (FC) (Nucleic Acid [21]) was 5.6. For the same molecule, the Activity (Mus musculus [22]) was 28.8%.

With CC(=O)[C@]1(O)CC[C@@]2(O)[C@]1(C)[C@H](OC(=O)/C=C(\C)C(C)C)C[C@@H]1[C@@]3(C)CC[C@H](OC(=O)/C=C/c4ccc5c(c4)OCO5)CC3=CC[C@]12O the “Ratio CC50/IC50” value [2] was over 37.9, the CC50 [3] was over 1660 µM and the IC50 (Hepatitis B virus [4]) was 43.7 µM. For the same molecule, the IC50 (Hepatitis B virus [6]) was 9.37 µM, the IC50 (Hepatitis B virus [9]) was 6.45 µM and the “Ratio CC50/IC50” value [14] was over 176.7. The “Ratio CC50/IC50” value [17] was over 256.7.
